Shown are actives, neighbours in structure and some others; about 3.9% of the full set was active somewhere.
TMEM16A act = activates or potentiates the mouse TMEM16A chloride channel; AID 623877; actives 0.3% (n = 340,000); Q8BHY3; HEK293 TMEM16A/YFP-H148Q/I152L, iodide quench fluorescence; hits give low values; B-score at 10 µM;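 active = fluorescence-ratio B-score plate-corrected deviation score at least 3 library SD below zero, with starting fluorescence score within 5 deviations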;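 also: channel opened by trigger with iodide after compound preincubation; score built on the fluorescence ratio of max minus min over baseline; more negative score means more quench and so TMEM16A activation or potentiation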
Target sequence (Q8BHY3 whole entry, looked up): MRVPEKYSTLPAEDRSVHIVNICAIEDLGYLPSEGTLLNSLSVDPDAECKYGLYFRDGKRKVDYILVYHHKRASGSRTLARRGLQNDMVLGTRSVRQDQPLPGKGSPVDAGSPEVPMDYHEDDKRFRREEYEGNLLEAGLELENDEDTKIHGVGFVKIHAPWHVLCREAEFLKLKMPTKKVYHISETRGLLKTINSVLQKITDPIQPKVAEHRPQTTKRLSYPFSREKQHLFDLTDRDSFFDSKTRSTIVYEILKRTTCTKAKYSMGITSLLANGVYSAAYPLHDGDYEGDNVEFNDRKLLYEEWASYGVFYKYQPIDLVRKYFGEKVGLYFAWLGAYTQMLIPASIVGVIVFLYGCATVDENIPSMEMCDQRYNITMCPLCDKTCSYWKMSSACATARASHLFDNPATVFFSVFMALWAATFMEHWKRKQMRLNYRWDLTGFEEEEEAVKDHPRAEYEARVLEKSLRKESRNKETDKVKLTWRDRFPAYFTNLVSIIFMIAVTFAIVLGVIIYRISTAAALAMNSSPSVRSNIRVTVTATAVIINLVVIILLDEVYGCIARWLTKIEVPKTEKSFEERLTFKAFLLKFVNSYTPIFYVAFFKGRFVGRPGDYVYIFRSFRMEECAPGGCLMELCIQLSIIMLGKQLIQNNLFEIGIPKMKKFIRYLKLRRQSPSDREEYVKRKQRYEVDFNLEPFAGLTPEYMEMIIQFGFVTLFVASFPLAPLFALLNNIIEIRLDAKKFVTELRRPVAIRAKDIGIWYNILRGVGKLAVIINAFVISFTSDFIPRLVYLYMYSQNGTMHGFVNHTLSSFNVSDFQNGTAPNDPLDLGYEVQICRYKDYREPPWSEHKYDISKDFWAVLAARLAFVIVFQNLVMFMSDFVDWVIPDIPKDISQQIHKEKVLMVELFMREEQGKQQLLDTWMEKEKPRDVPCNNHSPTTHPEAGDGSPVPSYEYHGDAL
CRFBP-R2 agonist = CRF-BP/CRF-R2 complex agonism | actives 0.46% (n = 350,000) | HEK293 CRF-R2/CRF-BP, calcium dye fluorescence (FLIPR); percent of saturating CRF peptide response | AID 588473 | activation, % at 13.2 µM;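 active = activation of at least 50%, plus an integration ratio under a set limit after plate pattern correction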;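 also: plate controls were neutral control wells without compound for no effect and CRF at EC100 for full effect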
CRFR2-BP antag = blocks CRF-induced signaling of the CRF-BP/CRF-R2 complex; actives 0.59% (n = 350,000); HEK293 CRF-R2/CRF-BP, CRF-induced calcium fluorescence; AID 588475; inhibition, % at 11.8 µM;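 active = inhibition of the ligand-induced calcium signal above about 50% at the single tested concentration, limit read from the data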
TAAR1 agonist = human TAAR1 agonism | CHO RD-HGA16 TAAR1, Fluo-8 calcium fluorescence; vehicle wells 0%, saturating PEA agonist 100% | actives 0.99% (n = 360,000) | AID 624467 | activation, % at 3 µM;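 active = activation above the mean activation of all test compounds in the run plus 3 SD, cut at about 38% in these data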
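System: CHO RD-HGA16 cells carrying human TAAR1 plus Gα16; Incubation: 17-24 h seeding, 75 min 37 °C dye, 30 min RT; Measured by: Fluo-8 fluorescence, 5 s baseline then 140 s kinetic read; Control set: DMSO and PEA EC100; Replication: single well for each compound.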
TAAR1 antag = antagonists of human TAAR1. actives 1.5% (n = 360,000). Q96RJ0. CHO RD-HGA16 TAAR1, Fluo-8 calcium fluorescence, antagonist. inhibition, % at 3 µM;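 active = inhibition above a per-plate cutoff, the mean inhibition of test compounds on that plate plus 3 SD, cut at about 49% in these data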;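 also: 0% = DMSO plus EC80 beta-PEA response and 100% = DMSO alone without agonist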
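Test system: CHO RD-HGA16 cells bearing hTAAR1 | Reagent: β-PEA, EC80 | Compound dosing: 3 µM, single point | Schedule: Dye loading 75 min at 37 °C, then 30 min room temperature | Signal: Calcium fluorescence with Fluo-8 | Evaluation: Percent inhibition of PEA-evoked calcium signal, max/basal emission ratio | Control set: DMSO-only wells and EC80 β-PEA-stimulated wells | Repeats: Singlicate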
ANO1 block = inhibitors of mouse TMEM16A calcium-activated chloride channel | HEK293 TMEM16A/YFP iodide influx fluorescence, ionomycin | normalized B-score (activity score, 25-100; higher = stronger inhibition) at 10 µM | actives 1.2% (n = 310,000) | AID 588511;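 active = ratio plate-corrected score three or more library SD toward inhibition, starting fluorescence score within five deviations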;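 also: score derived from kinetic fluorescence span divided by baseline fluorescence per well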
TAAR1 nonsel count = nonselective antagonist in TAAR1 antagonist counter-screen. shares compounds with TAAR1 antag. counterscreen cell line, calcium fluorescence, antagonist mode. inhibition, % at 3 µM. actives 77% (n = 2,400). AID 651780; in the data active = inhibition above about 22%;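 also: CHO-Ga16 host cells stimulated with ATP at an EC80 level; 0% = agonist EC80 plus vehicle and 100% = vehicle without agonist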
TAAR1 antag conf = confirmation of human TAAR1 antagonists. shares compounds with TAAR1 antag. TAAR1-expressing cells, fluorescence antagonist read-out. inhibition, % at 3 µM. actives 40% (n = 2,400). AID 651785; in the data active = inhibition above about 49%;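 also: CHO-Ga16 host cells challenged with agonist PEA near its EC80; 0% = agonist at EC80 plus vehicle and 100% = vehicle with no agonist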
Ga16 ag counter = nonselective Ga16 agonism, counter-screen; actives 18% (n = 2,400); shares compounds with TAAR1 antag; activation, % at 3 µM; Ga16-expressing cells, calcium fluorescence, agonist counterscreen; in the data active = activation above about 12%;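 also: 0% = vehicle wells and 100% = saturating stimulus response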
TAAR1 ag count = counter-screen for human TAAR1 antagonists: TAAR1 agonists; shares compounds with TAAR1 antag; hTAAR1 cell line, fluorescence activation, agonist mode; actives 2% (n = 2,400); activation, % at 3 µM; in the data active = activation above about 37%;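 also: CHO cells stably expressing TAAR1 with calcium dye readout; 0% = DMSO vehicle and 100% = full agonist response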
Active calls of the source: *; i = inactive; · = no result shown; ! = a repeat was not active.

SMILES	TMEM16A act	CRFBP-R2 agonist	CRFR2-BP antag	TAAR1 agonist	TAAR1 antag	ANO1 block	TAAR1 nonsel count	TAAR1 antag conf	Ga16 ag counter	TAAR1 ag count
NC(=O)c1nsc(C(=O)N(Cc2ccco2)C(C(=O)NCc2ccccc2)c2ccc(O)cc2)c1N (stereo unspecified)	i	-0.8	-5.7	24.2	71.5*	i	35.2*	56.9*	10.3	11.6
O=C(c1cnc(N2CCN(c3ncccn3)CC2)c2ccccc12)N1CCN(c2ncccn2)CC1	i	-1.3	-0.4	21.1	59.3*	i	31.7*	49.4*	10.5	12.7
COc1cc(-c2nc3ccccn3c2NCC2CCCO2)ccc1O (stereo unspecified)	i	-1.8	-28.9	18.9	58.9*	i	30.3*	47.2	9.8	11.0
CC1CCN(C(=O)c2ccc(N(C)S(C)(=O)=O)cc2)CC1	i	0.0	10.0	5.5	107.5*	i	-2.6	-4.4	2.5	5.5
CCCCn1c(NC(=O)CC)c(C#N)c2nc3ccccc3nc21	i	-0.8	22.5	2.2	-9.8	i	·	·	·	·
Cc1[nH]c2ccccc2c1C(=O)COC(=O)C1CC(=O)N(Cc2ccccc2)C1 (stereo unspecified)	i	-0.8	-0.8	26.1	70.3*	i	30.8*	52.7*	12.9*	13.1
Cn1ncc2c(Nc3ccccc3Cl)nc(Cl)nc21	i	-0.5	1.8	-1.4	-4.1	i	·	·	·	·
COc1ccc(/C=N/NC(=O)c2cc3c(ccc4ccccc43)o2)cc1OC	i	0.2	2.4	6.5	53.0*	i	27.9*	35.8	7.4	3.3
COc1ccc(NS(=O)(=O)c2cc([N+](=O)[O-])ccc2N/N=C\c2c(C)[nH]c3ccccc23)cc1	i	47.6	-73.3	6.6	9.6	i	·	·	·	·
NC(=O)c1ccsc1NC(=O)COC(=O)CCc1ccccc1	·	-1.5	-21.0	17.2	44.2	·	·	·	·	·
NC(=S)NNc1c(F)c(F)c(F)c(F)c1F	i	0.5	6.0	1.4	11.2	i	·	·	·	·
COc1ccc2c(c1OC)C(=O)N1c3ccccc3C(=O)N(c3ccccc3)C21 (stereo unspecified)	i	-0.7	11.7	22.2	62.8*	i	32.3*	51.4*	12.2*	10.9
CCN(c1ccccc1)S(=O)(=O)c1ccc(OC)c(NC(=O)Cc2ccc(F)cc2)c1	i	0.2	6.5	-1.4	103.6*	·	8.3	3.1	2.2	0.4
CCOC(=O)c1[nH]ncc1CN1CCC(Cc2cccc(OC)c2)(C(=O)OCC)CC1	i	1.3	-7.1	2.9	-27.6	i	·	·	·	·
O=C(Nc1cccc(-c2nnc(-c3ccco3)o2)c1)C(c1ccccc1)c1ccccc1	i	3.5	28.1	18.5	63.7*	i	28.6*	38.8	2.0	0.3
CCN(CC)C(=O)CSC(Nc1ccc(F)cc1)=C(C#N)C#N	i	3.1	2.9	4.3	-8.4	i	·	·	·	·
N#Cc1ccc(-c2csc(NC(=O)/C=C/c3cccs3)n2)cc1	i	0.1	-60.0	2.9	61.2*	i	39.9*	51.5*	8.7	3.8
COc1ccc(/C=N/N(C)C2=NS(=O)(=O)c3ccccc32)cc1	i	6.0	-24.9	5.9	-8.7	i	·	·	·	·
Cc1ccc(C)c(NC(=O)COc2cccc3c2CCN(Cc2ccccc2)C3=O)c1	i	-2.4	5.2	8.4	62.7*	i	27.3*	38.5	4.6	1.5
CC(C)(C)OC(=O)NCCCC[C@H](NC(=O)c1nc[nH]c1C(=O)N1CCN(C(=O)OC(C)(C)C)CC1)C(=O)OC(C)(C)C	i	-2.5	1.3	14.3	50.0*	i	16.9	38.8	5.9	7.8
O=C(Nc1ccc(NC(=S)NC(=O)c2ccccc2F)cc1)c1cccs1	i	-1.3	-18.9	11.1	51.7*	i	19.8	28.3	9.3	10.5
O=C(CC1SC(=O)N(c2ccccc2)C1=O)Nc1ccccc1 (stereo unspecified)	i	4.6	-20.3	23.1	-10.7	i	·	·	·	·
CN(Cc1ccc(F)cc1)C(=O)c1cccc(S(=O)(=O)N2CCN(c3ccccc3)CC2)c1	i	-0.2	6.0	5.1	38.4	i	·	·	·	·
O=C(Nc1cccc(-c2nc3ncccc3o2)c1)c1cc2ccccc2o1	i	-0.4	-1.3	15.5	60.8*	i	28.3*	49.1*	6.2	6.9
N#CCCN=C(NS(=O)(=O)c1ccccc1)c1ccccc1	i	0.3	-4.2	0.9	8.0	i	·	·	·	·
SMILES	TMEM16A act	CRFBP-R2 agonist	CRFR2-BP antag	TAAR1 agonist	TAAR1 antag	ANO1 block	TAAR1 nonsel count	TAAR1 antag conf	Ga16 ag counter	TAAR1 ag count
COc1cc(/C=N/n2cnnc2)ccc1OC(=O)c1ccncc1	i	-0.1	-0.3	1.7	106.7*	i	6.2	3.6	0.6	-0.7
COc1ccc(NC(=O)c2ccc(CNc3c(N4CCCC4)c(=O)c3=O)cc2)cc1Cl	i	-1.9	14.3	-2.3	1.8	i	·	·	·	·
C=CCNC(=O)COc1c(C)ccc(C)c1C	i	-2.0	7.7	-1.3	1.2	i	·	·	·	·
Cc1noc(C)c1CSCC(=O)NCCN1C(=O)S/C(=C\c2ccccc2F)C1=O	i	0.2	-1.4	12.9	56.1*	i	35.2*	53.6*	13.0*	11.8
CC(N)=Nc1ccc([N+](=O)[O-])cc1	i	1.7	-7.5	1.4	-35.5	i	·	·	·	·
Cc1cc(F)ccc1-c1cc(C(=O)NCc2ccccc2)[nH]n1	·	·	·	2.1	0.1	·	·	·	·	·
CCCC(C(=O)NC1CCCC1)N(Cc1ccc2c(c1)OCO2)C(=O)c1snc(C(N)=O)c1N (stereo unspecified)	i	-0.9	5.0	16.6	63.5*	i	28.0*	48.6*	9.5	11.3
NC(=O)c1nsc(C(=O)N(c2ccccc2F)C(C(=O)NCc2ccccc2)c2ccc(O)cc2)c1N (stereo unspecified)	i	1.9	-0.3	13.5	77.6*	i	35.8*	47.8	10.3	13.7
